The results in this text go back to ChEMBL document CHEMBL2375220, “Bispyrimidines as potent histamine H(4) receptor ligands: delineation of structure-activity relationships and detailed H(4) receptor binding mode” (J Med Chem, 2013).

Converted amounts (≈) assume the structure as drawn.

Data set [1] is described as follows: Half life in mouse liver microsomes. The class given is ADME, Microsome. For orientation: Liver microsomes are vesicles of endoplasmic reticulum, rich in cytochrome P450 enzymes.
Data set [2] can be described thus: Half life in human liver microsomes. The class given is ADME, Microsome.
A short description of data set [3]: Aqueous solubility of the compound at pH 6.8 by automated polarized light microscopy analysis. The class given is physicochemical. In outline:
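Aqueous solubility at pH 6.8, measured by precipitation from DMSO solution and reported in μg/mL.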

The target in data set [4] is T1, Histamine H4 receptor (Homo sapiens, UniProt Q9H3N8). Put plainly: Displacement of [3H]histamine displacement from human recombinant histamine H4 receptor expressed in […] cells after 45 mins. The class given is cell-based, SK-N-MC. In general terms: In a radioligand displacement assay an active substance lowers the binding of a labelled ligand.
T1 sequence (Q9H3N8 whole entry): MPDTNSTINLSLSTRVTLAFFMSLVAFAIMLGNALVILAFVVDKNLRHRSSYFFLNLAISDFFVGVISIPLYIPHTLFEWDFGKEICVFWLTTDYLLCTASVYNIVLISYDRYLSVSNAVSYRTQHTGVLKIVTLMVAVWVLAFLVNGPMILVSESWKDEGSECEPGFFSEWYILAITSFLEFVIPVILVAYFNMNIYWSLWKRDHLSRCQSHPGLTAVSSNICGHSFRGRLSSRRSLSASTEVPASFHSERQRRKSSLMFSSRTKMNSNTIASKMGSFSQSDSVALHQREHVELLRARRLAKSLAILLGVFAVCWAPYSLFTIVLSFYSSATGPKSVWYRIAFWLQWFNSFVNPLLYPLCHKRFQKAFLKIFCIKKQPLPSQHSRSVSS
Data set [5] addresses T1, Histamine H4 receptor. Put plainly: Displacement of [3H]histamine displacement from human histamine H4 receptor expressed in […] cells after 60 mins. The class given is cell-based, SK-N-MC. The method, boiled down:
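Affinity at the human H4 receptor, from displacement of [3H]histamine binding. Reported as pKi, the mean ± SEM of at least three independent determinations.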

On to `CC(C)CNc1cc(N2CCN(C)CC2)nc(N)n1`, for which the half-life is 4 min in data set [1] and above 120 min in data set [2]. The solubility in data set [3] is above 64 µg/mL. For the same molecule, the Ki at Histamine H4 receptor [4] was 3.16 nM.
In the case of `CC(C)CNc1cc(NCCNc2cc(-c3ccccc3)nc(N)n2)ncn1`, the affinity at Histamine H4 receptor [5] corresponds to a Ki of 501 nM.
With `CC(C)CNc1cc(N(C)CCNc2ccnc(N)n2)nc(N)n1`, the half-life in data set [1] amounted to 23 min; in data set [2], 101 min. The molecule further had a solubility in data set [3] above 84 µg/mL. This molecule showed a Ki on Histamine H4 receptor [5] of 39.8 nM.
Taken in the same sequence, the figures for `CC(C)CCc1cc(N(C)CCNc2ccnc(N)n2)nc(N)n1` were 8 min, 82 min, above 83 µg/mL and 10 nM.
In the case of `CC(C)CNc1nccc(NCCN(C)c2cc(-c3ccccc3)nc(N)n2)n1`, the Ki at Histamine H4 receptor [5] was 31.6 nM.
The molecule `CN(CCNc1cc(-c2ccccc2)nc(N)n1)c1ccnc(N)n1` showed a Ki on Histamine H4 receptor [5] of 79.4 nM.
On to `Nc1nccc(NCCNC(=O)c2cc3ccccc3[nH]2)n1`, for which, on Histamine H4 receptor [5], affinity was put at a Ki of 1260 nM.
For the molecule `Nc1nccc(NCCNC(=O)c2cc3cc(Cl)ccc3[nH]2)n1`, the Ki on Histamine H4 receptor [5] is 316 nM.
In turn, `CN(CCNc1ccnc(N)n1)C(=O)c1cc2cc(Cl)ccc2[nH]1` showed a Ki at Histamine H4 receptor [5] of 3160 nM.
The same measure, in the same setting: the figure for `CN(CCNc1ccnc(N)n1)C(=O)c1cc2ccccc2[nH]1` is 10000 nM; for `Nc1nccc(NCCNc2ccnc(N)n2)n1` it is 794 nM.
Molecule `CC(C)CNc1cc(NCCNc2ccnc(N)n2)nc(N)n1` gave a Ki on Histamine H4 receptor [5] of 79.4 nM.
`CC(C)CCc1cc(NCCNc2ccnc(N)n2)nc(N)n1`: the figures for the half-life in data set [1] and in data set [2] were 18 min and above 120 min, respectively. The molecule also returned a solubility in data set [3] above 79 µg/mL. This molecule also showed a Ki at Histamine H4 receptor [5] of 25.1 nM.
In the case of `Nc1nccc(NCCNc2cc(-c3cccc(Cl)c3)nc(N)n2)n1`, the half-life was 9 min in data set [1] and 51 min in data set [2]. This molecule came in with a solubility in data set [3] above 76 µg/mL. The same molecule showed a Ki on Histamine H4 receptor [5] of 6.31 nM.
Regarding `Nc1nc(NCCNc2cc(-c3ccccc3)nc(N)n2)cc(-c2ccccc2)n1`, the Ki at Histamine H4 receptor [5] is 1000 nM.
Turning to `CC(C)CCc1cc(NCCNc2cc(-c3ccccc3)nc(N)n2)nc(N)n1`, at Histamine H4 receptor [5], the Ki is 398 nM.
The same measure, in the same setting: the figure for `CC(C)CNc1cc(NCCNc2cc(-c3ccccc3)nc(N)n2)nc(N)n1` is 3160 nM; for `Nc1nc(NCCNc2ccncn2)cc(-c2ccccc2)n1` it is 2000 nM.
As to `Cc1nccc(NCCNc2cc(-c3ccccc3)nc(N)n2)n1`, the Ki at Histamine H4 receptor [5] is 39.8 nM.
The same measure, in the same setting: the figure for `Nc1nc(Cl)cc(NCCNc2cc(-c3ccccc3)nc(N)n2)n1` is 2510 nM; for `CC(C)CCc1cc(NCCNc2cc(Cl)nc(N)n2)nc(N)n1` it is 631 nM; for `CC(C)CNc1nc(NCCNc2ccnc(N)n2)cc(-c2ccccc2)n1` it is 1260 nM.
Consider `CC(C)CNc1nccc(NCCNc2cc(-c3ccccc3)nc(N)n2)n1`, for which, at Histamine H4 receptor [5], the affinity corresponds to a Ki of 79.4 nM.
`CC(C)CNc1nccc(NCCNc2cc(-c3cccc(Cl)c3)nc(N)n2)n1` had a Ki at Histamine H4 receptor [5] of 50.1 nM.
`CC(C)CNc1nccc(NCCNc2ccnc(N)n2)n1` showed a Ki on Histamine H4 receptor [5] of 79.4 nM.
The same measure, in the same setting: the figure for `CC(C)CNc1cc(NCCNc2ccnc(N)n2)ncn1` is 1000 nM; for `CN(CCNc1ccnc(N)n1)c1cc(-c2ccccc2)nc(N)n1` it is 10 nM; for `CC(C)CNc1nccc(NCCN(C)c2cc(-c3cccc(Cl)c3)nc(N)n2)n1` it is 50.1 nM.
Take `CC(C)CCc1cc(N2CCN(C)CC2)nc(N)n1`: the half-life was below 2 min in data set [1] and 61 min in data set [2]. The same molecule returned a solubility in data set [3] above 62 µg/mL. The Ki on Histamine H4 receptor [4] was 3.16 nM.
As for `Nc1nccc(NCCNc2cc(-c3ccccc3)nc(N)n2)n1`, the inhibition constant (Ki) at Histamine H4 receptor [4] was 7.94 nM.
As to `CN1CCN(c2cc(-c3ccccc3)nc(N)n2)CC1`, the results for the half-life in data set [1] and in data set [2] were 4 min and 43 min, respectively. For the same molecule, in data set [3], the concentration in solution (solubility) came to 61 µg/mL (≈ 226 µM). On Histamine H4 receptor [4], the Ki is 7.94 nM.
`CN1CCN(c2cc(-c3ccc(Cl)cc3)nc(N)n2)CC1`: the Ki at Histamine H4 receptor [4] was 3.16 nM.
On to `CN1CCN(C(=O)c2cc3cc(Cl)ccc3[nH]2)CC1` [JNJ-7777120], for which the half-life in data set [1] is 2 min; in data set [2], above 45 min. Besides, the concentration in solution in data set [3] (solubility) was 58 µg/mL (≈ 209 µM).

Broadly, the half-life is how long it takes for the measured level to halve. The low end stands for rapid decline, the high end for slow decline. By solubility is commonly meant the concentration that dissolves in the medium under given conditions. Read a low solubility as a poorly soluble substance. For orientation: Ki means a measure of affinity in units of concentration, obtained from inhibition or displacement.
